# SENP1 FRET inh: SENP1 (human) catalytic domain inhibition | Q9P0U3 | recombinant SENP1 catalytic domain, CyPet-SUMO1-YPet FRET cleavage | inhibition, % at 10 µM | actives 0.21% (n = 360,000) | AID 624204;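 active = inhibition at least 30% at 10 µM, raw YFP signal under a set limit, fluorescence ratio 0.5 to 1.5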;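 note: 0% = enzyme with DMSO and 100% = no enzyme wells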
# Target sequence (Q9P0U3 419-644 limits assumed): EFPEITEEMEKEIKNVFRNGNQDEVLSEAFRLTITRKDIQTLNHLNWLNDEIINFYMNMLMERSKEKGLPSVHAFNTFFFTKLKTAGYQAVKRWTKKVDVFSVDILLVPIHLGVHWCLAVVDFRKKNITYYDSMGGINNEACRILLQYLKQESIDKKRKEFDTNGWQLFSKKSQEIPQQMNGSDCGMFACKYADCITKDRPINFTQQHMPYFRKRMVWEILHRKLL
#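 Controls: no-enzyme wells low, DMSO-plus-enzyme wells high control. Test system: human recombinant His6-tagged SENP1 catalytic domain enzyme. Reagent: SFCypet-SUMO1-SFYpet FRET protein substrate, 25 nM final. Doses: one dose per compound, 10 µM, 0.5% DMSO. Detection: FRET, CFP and YFP emission. Timing: 50 min reaction at room temperature.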
# Rpn11 inh: inhibitors of human proteasome Rpn11; O00487; human 26S proteasome, Ub4-pepOG fluorescence polarization; 20S core pre-blocked with epoxomicin; inhibition, % at 20 µM; actives 0.59% (n = 360,000); AID 588493;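 active = inhibition at 20 µM, scaled to each plate's controls, above about 33%, limit read from the data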
# Target sequence (O00487 whole entry, looked up): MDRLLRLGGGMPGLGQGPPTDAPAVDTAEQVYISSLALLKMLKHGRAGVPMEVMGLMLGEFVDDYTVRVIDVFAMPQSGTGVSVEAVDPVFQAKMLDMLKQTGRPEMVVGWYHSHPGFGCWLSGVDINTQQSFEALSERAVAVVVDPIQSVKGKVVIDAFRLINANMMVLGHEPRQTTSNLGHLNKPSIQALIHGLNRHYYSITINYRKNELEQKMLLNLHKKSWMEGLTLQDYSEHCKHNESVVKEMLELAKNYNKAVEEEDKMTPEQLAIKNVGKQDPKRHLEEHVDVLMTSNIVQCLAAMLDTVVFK
# TPT1 inhibitor: blocks Candida albicans tRNA 2'-phosphotransferase; recombinant caTPT1, FP RNA substrate dephosphorylation; inhibition, % at 5 µM; actives 0.81% (n = 300,000);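 active = inhibition above the mean of all tested compounds plus 3 SD, set per screening campaign, cut at about 24% in these data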;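 note: plate controls were DMSO alone for no effect and ferristatin control at 100 nM for full effect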
# CSN inh: CSN deneddylation inhibition; AID 651999; Q92905; actives 0.38% (n = 360,000); Purified CSN, SCF-Nedd8-OG deneddylation, fluorescence polarization; inhibition, % at 12.5 µM;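 active = pattern-corrected inhibition above about 35%, with an unprinted fluorescence ratio check between 0.5 and 1.5, limit read from the data, passing the limit was not always enough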;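 note: 0% = enzyme with substrate and 100% = substrate without enzyme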
#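 Detection – fluorescence polarization · System – HEK293T-derived human Csn5 enzyme · Controls – substrate-only high control, full reaction low control · Timing – 90 min, room temperature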
# ATG4B inh: ATG4B (human) cysteine protease inhibition | ATG4B cleavage of LC3-PLA2, NBD-HPC fluorescence, 1 h | inhibition, % at 8.33 µM | actives 0.51% (n = 340,000) | AID 504462
# HNF4A DNA FP: change in binding of human HNF4 alpha to DNA | P41235 | HNF4a-FITC DNA binding, fluorescence polarization, 1 h | activity change, % at 10 µM | actives 0.3% (n = 360,000) | AID 1224865; in the data active = activity change above about 30%, passing the limit was not always enough
# TPT1 inh confirm: TPT1 (C. albicans) inhibition, confirmation; shares compounds with TPT1 inhibitor; recombinant caTPT1, fluorescence polarization, RNase T1 coupled; inhibition, % at 5 µM; actives 74% (n = 2,400);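 active = inhibition above the primary screen limit, the mean inhibition of all tested compounds plus 3 SD, cut at about 25% in these data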
# RNase T1 counter: RNase T1 inhibition in TPT1 counter-screen | shares compounds with TPT1 inhibitor | RNase T1 cleavage, fluorescence polarization, 1536-well | inhibition, % at 5 µM | actives 83% (n = 2,400);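 active = inhibition above the solvent-only control well mean plus 3 SD, limit set per screening run, cut at about 23% in these data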;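 note: plate controls were DMSO wells with enzyme for no effect and wells without RNase T1 for full effect; inhibitors block cleavage so intact labeled substrate keeps polarization high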
# Target sequence (P00651 whole entry, looked up): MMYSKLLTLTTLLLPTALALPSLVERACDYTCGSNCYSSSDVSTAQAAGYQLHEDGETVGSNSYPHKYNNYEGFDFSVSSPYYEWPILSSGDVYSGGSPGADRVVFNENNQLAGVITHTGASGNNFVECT
# Rpn11 confirm: confirmation of human proteasome Rpn11 inhibitors. actives 29% (n = 1,900). AID 602318. purified human 26S proteasome, Ub4-pepOG fluorescence polarization; proteasome pretreated with epoxomicin. shares compounds with Rpn11 inh. inhibition, % at 20 µM
# MMP-2 counter-1: MMP-2 (human) inhibition counter-screen | recombinant MMP-2, FRET peptide cleavage fluorescence | shares compounds with Rpn11 inh | inhibition, % at 20 µM | actives 4% (n = 1,900) | AID 602330;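 note: human MMP-2 activated beforehand with APMA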
# Thrombin FP: blocks bovine thrombin, flagging nonselective RPN11 hits. shares compounds with Rpn11 inh. actives 13% (n = 1,900). bovine thrombin cleavage of Ub4-pepOG, fluorescence polarization. inhibition, % at 20 µM. AID 602333;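 active = mean inhibition at least 40% at 20 µM, or signal 3 deviations below plate average, so some actives read negative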;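 note: plate controls were thrombin with DMSO for no effect and buffer wells lacking thrombin for full effect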
# CSN deneddyl val: validation of inhibitors of human CSN-mediated cullin deneddylation. Csn5 deneddylation of SCF-Nedd8OG, fluorescence polarization, 90 min. shares compounds with CSN inh. actives 62% (n = 540). inhibition, % at 16.6 µM. AID 720654; in the data active = inhibition above about 50%;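 note: 0% = DMSO with enzyme and 100% = no enzyme wells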
# MMP-2 counter-2: counter-screen for CSN deneddylation inhibitors: human MMP-2 inhibition. inhibition, % at 16.6 µM. actives 33% (n = 540). recombinant MMP-2, FRET substrate fluorescence, 60 min. shares compounds with CSN inh;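 active = corrected plate-normalized z-score of 5 or more, or -5 or less, or inhibition of 15% or more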;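 note: plate controls were DMSO wells with enzyme for no effect and buffer wells lacking MMP-2 for full effect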
# Thrombin cntr: thrombin (bovine) inhibition, counter-screen for CSN hits; shares compounds with CSN inh; bovine thrombin cleavage of Ub4-pepOG, fluorescence polarization; inhibition, % at 16.6 µM; actives 49% (n = 540);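 active = inhibition at or above a set limit, with a fluorescence interference ratio between 0.5 and a set maximum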
# An asterisk follows results filed as active; · = not tested or not shown; + = active, no number. This is a sample that favours compounds with a hit; in the whole collection about 2% have one here. Cut-off read from the data, not from the text of the source, unless noted: active = inhibition above about 40%; inactive = the rest.
SMILES,SENP1 FRET inh,Rpn11 inh,TPT1 inhibitor,CSN inh,ATG4B inh,HNF4A DNA FP,TPT1 inh confirm,RNase T1 counter,CSN deneddyl val,MMP-2 counter-2,Thrombin cntr,others
COc1ccccc1-c1ncn(Cc2cccc(-c3ccccc3)c2)c1CC(C)C,0,·,·,0,·,5,·,·,·,·,·,
CCN(CC)C(=O)Cn1c(=O)n(C)c2ccccc21,-1,1,-5,-3,-6,0,·,·,·,·,·,
CC(C)(C)OC(=O)N1CCc2onc(-c3ccccc3F)c2C1=O,-1,-1,·,-5,·,5,·,·,·,·,·,
N#C/C(=C/c1ccc(N2CCOCC2)o1)C(=O)NC1CCCCC1,-33,·,156*,103*,-4,172,173*,166*,120*,-5,88*,
COc1cc(C(=O)C(=O)c2ccc(OC)c(OC)c2)ccc1O,2,1,·,-1,7,3,·,·,·,·,·,
O=C(N/N=C/C=C/c1ccc([N+](=O)[O-])cc1)c1cccs1,54,+,44*,56*,0,56*,30*,46*,·,59*,30*,Rpn11 confirm=113*;MMP-2 counter-1=45*;Thrombin FP=41*
COc1cc(N=Nc2cccc(S(N)(=O)=O)c2)c2ccccc2c1N,48*,92*,89*,46*,-13,25,44*,54*,82*,15,26*,
N#CC1=C(N)SC(N)=C(C#N)C1c1ccnc2ccccc12,-18,·,103*,45*,-6,39*,74*,85*,135*,-16,30*,
N#C/C(=C/c1ccc(N2CCOCC2)o1)c1ccc(Br)cc1,10,·,+,80*,7,112,171*,159*,+,-37*,-51,
CCNc1ccc(Br)cc(C(=O)/C=C/c2ccc3c(c2)OCO3)c1=O,19,71*,31*,47*,10,-11,26*,48*,71*,-3,24*,Rpn11 confirm=20;MMP-2 counter-1=9;Thrombin FP=1
COc1ccccc1N1N=C(c2ccc([N+](=O)[O-])cc2)CC1c1ccccc1 (stereo not given),90,·,52*,38*,4,47*,46*,57*,107*,0,25*,
C=C(C)c1cccc(C(C)(C)NC(=O)N2CCN(C(=O)OCC)CC2)c1,3,-1,·,-2,·,-5,·,·,·,·,·,
Cc1[nH]c2ccccc2c1/C=N/Nc1ccc([N+](=O)[O-])cc1,22,119*,95*,49*,4,68*,100*,102*,75*,5,44*,Rpn11 confirm=83*;MMP-2 counter-1=-28;Thrombin FP=81*
COCCn1c(SCC(=O)NCCCN2CCCC2=O)nc2sc3c(c2c1=O)CCCC3,0,-8,·,-1,-12,3,·,·,·,·,·,
O=C1CCC(c2ccccc2)N1c1ccccc1 (stereo not given),1,-9,·,-1,-1,-4,·,·,·,·,·,
COc1ccccc1N1CCN(C(=O)c2cccc(S(=O)(=O)N3c4ccccc4CC3C)c2)CC1 (stereo not given),0,-11,·,-4,-14,1,·,·,·,·,·,
N=C1/C(=C\c2ccc(-c3cccc(Cl)c3)o2)C(=O)N=C2SC=C(c3ccccc3)N12,-25,66*,60*,38*,16,19,44*,56*,64*,10,23*,Rpn11 confirm=73*;MMP-2 counter-1=34;Thrombin FP=49*
Cc1cc(/C=C2\SC(=S)NC2=O)c(C)n1C,-43,130*,53*,76*,13,44*,69*,84*,53*,24*,39*,Rpn11 confirm=121*;MMP-2 counter-1=35;Thrombin FP=91*
CCCCN(C)CC(O)Cn1cc(/C=C/C(=O)c2cccs2)c2ccccc21 (stereo not given),-26,·,59*,41*,0,24,61*,68*,67*,-7,32*,
CCOC(=O)C1CCN(Cc2nc3ccc([N+](=O)[O-])cc3c(=O)n2-c2ccc(OC)cc2OC)CC1,-3,2,-3,0,-3,-2,·,·,·,·,·,
Cc1cccc(C)c1N1C(=O)c2ccccc2NC(=O)C1C(=O)Nc1ccc2c(c1)OCCO2 (stereo not given),8,·,·,-1,·,4,·,·,·,·,·,
O=C(O)CCCN1C(=O)/C(=C/c2ccc(-c3nc4ccccc4s3)o2)SC1=S,9,185*,48*,122*,-5,51*,95*,103*,·,1,-13,Rpn11 confirm=44*;MMP-2 counter-1=-16;Thrombin FP=-64
CC(CNC(=O)CN(C)CC(=O)Nc1ccccc1Br)c1ccccc1 (stereo not given),-2,-5,·,-5,-2,-3,·,·,·,·,·,
O=C1Nc2ccc(Br)cc2C12NNc1ccccc1O2 (stereo not given),58,·,83*,52*,4,95,105*,110*,129*,-15,17*,
CCSCc1nnc(SCC(=O)Nc2nc(C)cs2)n1C,·,·,-4,·,·,·,·,·,·,·,·,
CSc1cccc(NC(=O)NNC(=O)C2CCN(S(=O)(=O)N(C)C)CC2)c1,-1,4,2,2,-4,-2,·,·,·,·,·,

# Screening results (PubChem)
